Values after ≈ are worked out from the molar mass of the structure shown. Values joined by “and” are separate entries in the source; they are usually repeats but may differ in a detail not shown here. Equal entries are not always repeated.
How the values were obtained:
[1] = Half-life measured in 0.1 N HCl; Stable; format: ADME; conditions: buffer
Outline: (§1)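 Hydrolytic stability was tested at room temperature on solutions of ca. 0.001-0.002%. Media were 0.1 N HCl (pH ~1.5), 50% MeOH/pH 7 phosphate buffer (pH ~8.0), and 50% MeOH/0.05 N aqueous NaOH (pH ~12.2). Changes in the UV spectrum were followed over 2 weeks.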

[2] = Half-life measured in 1:1 ratio of MeOH and 0.1 N NaOH; format: ADME; conditions: 1:1 MeOH / 0.1 N NaOH; outline: as §1
[3] = Solubility, determined in 0.1 N HCl; format: physicochemical; conditions: read-out: S
Outline: (§2)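 Dissolved compound was quantified by UV absorption. For the pH 7 value, the acidic solution was brought to pH 7 to give the unprotonated base, the precipitate was removed, and the supernatant was assayed again by UV.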

Rattus norvegicus [4] = assay: Antihypertensive activity rating in conscious SHR after 24-72 hr post dose at 10 mg/kg (po); Range 10-20%; format: functional
[5] = Solubility, determined in phosphate buffer at pH 7; format: physicochemical; outline: as §2
Rattus norvegicus [6] = species on record: Rattus norvegicus; assay: Maximum percent decrease in blood pressure in SHR ( hour post dose in parentheses); format: functional
Rattus norvegicus [7] = assay: Antihypertensive activity rating in conscious SHR after 24 hr post dose at 50 mg/kg (po); Range 10-20%; format: functional
[8] = pKa value, measured in 67% DMF/water
[9] = Half-life measured in 1:1 ratio of MeOH and phosphate buffer at pH 7; Stable; format: ADME; outline: as §1
Rattus norvegicus [10] = assay: Antihypertensive activity rating in conscious SHR after 2 hr post dose at 50 mg/kg (po); Range 10-20%; format: functional
[11] = pKa value, measured in 67% of DMF; format: physicochemical; conditions: 67% DMF
Outline: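 Dissociation constants were found by potentiometric titration in 67% N,N-dimethylformamide/water.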

Rattus norvegicus [12] = assay: Antihypertensive activity rating in conscious SHR after 10 hr post dose at 10 mg/kg (po); Range 10-20%; format: functional
Rattus norvegicus [13] = assay: Antihypertensive activity rating in conscious SHR after 24 h post dose at 50 mg/kg (po); Range 20-30%; format: functional
Rattus norvegicus [14] = assay: Antihypertensive activity rating in conscious SHR after 2 hr post dose at 50 mg/kg (po); Range 20-30%; format: functional
Rattus norvegicus [15] = assay: Antihypertensive activity rating in conscious SHR after 10 hr post dose at 50 mg/kg (po); Range 20-30%; format: functional
Rattus norvegicus [16] = assay: Antihypertensive activity rating in conscious SHR after 10 hr post dose at 10 mg/kg (po); 0=No significant reduction; format: functional
Rattus norvegicus [17] = assay: Antihypertensive activity rating in conscious SHR after 24 h post dose at 10 mg/kg (po); Range 10-20%; format: functional
Rattus norvegicus [18] = assay: Antihypertensive activity rating in conscious SHR after 2 hr post dose at 10 mg/kg (po); 0=No significant reduction; format: functional
Rattus norvegicus [19] = assay: Antihypertensive activity in conscious spontaneously hypertensive rats 10 hr following 50 mg/kg p.o.; Range 10-20%.; format: functional; conditions: route oral
Rattus norvegicus [20] = assay: Antihypertensive activity rating in conscious SHR after 24 h post dose at 10 mg/kg (po); 0=No significant reduction; format: functional
Rattus norvegicus [21] = assay: Antihypertensive activity rating in conscious SHR after 18 hr post dose at 50 mg/kg (po); format: functional
Rattus norvegicus [22] = assay: Antihypertensive activity rating in conscious SHR after 2 hr post dose at 10 mg/kg (po); Range 10-20%; format: functional
Rattus norvegicus [23] = assay: Antihypertensive activity rating in conscious SHR after 10 hr post dose at 50 mg/kg (po); format: functional
Rattus norvegicus [24] = assay: Antihypertensive activity rating in conscious SHR after 18 hr post dose at 50 mg/kg (po); Range 20-30%; format: functional
Rattus norvegicus [25] = assay: Antihypertensive activity in conscious spontaneously hypertensive rats 10 hr following 50 mg/kg p.o.; No significant reduction.; format: functional; conditions: route oral
Rattus norvegicus [26] = assay: Antihypertensive activity rating in conscious SHR after 24 hr post dose at 50 mg/kg (po); 0=No significant reduction; format: functional
Rattus norvegicus [27] = assay: Antihypertensive activity in conscious spontaneously hypertensive rats 2 hr following 50 mg/kg p.o.; No significant reduction.; format: functional; conditions: route oral
Rattus norvegicus [28] = assay: Antihypertensive activity rating in conscious SHR after 10 hr post dose at 10 mg/kg (po); Range 20-30%; format: functional
Rattus norvegicus [29] = assay: Antihypertensive activity rating in conscious SHR after 24 hr post dose at 50 mg/kg (po)v; format: functional
[30] = Half-life measured in 0.1 N HCl; format: ADME; outline: as §1
Rattus norvegicus [31] = assay: Antihypertensive activity rating in conscious SHR after 2 hr post dose at 10 mg/kg (po); Range 20-30%; format: functional
Rattus norvegicus [32] = assay: Antihypertensive activity in conscious spontaneously hypertensive rats 24 hr following 50 mg/kg p.o.; No significant reduction.; format: functional; conditions: route oral
[33] = Half-life measured in 1:1 ratio of MeOH and phosphate buffer at pH 7; format: ADME; conditions: 1:1 MeOH / phosphate buffer; outline: as §1
Rattus norvegicus [34] = assay: Antihypertensive activity rating in conscious SHR after 2 hr post dose at 50 mg/kg (po); format: functional

COC(=O)Nc1nc2nc(C)ncc2cc1-c1c(Cl)cccc1Cl
T1/2 [1]: Stable | half-life [2]: 6 h | solubility [3]: 14.6 mg/mL (≈ 40.2 mM) | Activity rating (Rattus norvegicus [4]): 10% | solubility [5]: 0.28 mg/mL (≈ 0.771 mM) | Decrease (Rattus norvegicus [6]): 29% | Activity rating (Rattus norvegicus [7]): 10% | pKa [8]: 11.3 | T1/2 [9]: Stable | Activity rating (Rattus norvegicus [10]): 10% | pKa [11]: 4.2 | Activity rating (Rattus norvegicus [12]): 10%

COCC(=O)Nc1nc2nc(C)ncc2cc1-c1c(Cl)cccc1Cl
Activity rating (Rattus norvegicus [13]): 20% | Decrease (Rattus norvegicus [6]): 29% | Activity rating (Rattus norvegicus [14]): 20% | Activity rating (Rattus norvegicus [15]): 20% | Activity rating (Rattus norvegicus [16]): 0% | Activity rating (Rattus norvegicus [17]): 10% | Activity rating (Rattus norvegicus [18]): 0%

Cc1ncc2cc(-c3c(Cl)cccc3Cl)c(NS(C)(=O)=O)nc2n1
Activity rating (Rattus norvegicus [19]): 10% | Activity rating (Rattus norvegicus [13]): 20% | Decrease (Rattus norvegicus [6]): 22% | Activity rating (Rattus norvegicus [10]): 10% | Activity rating (Rattus norvegicus [16]): 0% | Activity rating (Rattus norvegicus [20]): 0% | Activity rating (Rattus norvegicus [18]): 0%

Cc1ncc2cc(-c3c(Cl)cccc3Cl)c(NC(=O)Cc3ccccc3)nc2n1
Activity rating (Rattus norvegicus [19]): 10% | Decrease (Rattus norvegicus [6]): 17% | Activity rating (Rattus norvegicus [7]): 10% | Activity rating (Rattus norvegicus [10]): 10%

Cc1ncc2cc(-c3c(Cl)cccc3Cl)c(NC=O)nc2n1
Activity rating (Rattus norvegicus [21]): >30% | Activity rating (Rattus norvegicus [22]): 10% | Decrease (Rattus norvegicus [6]): 33% | Activity rating (Rattus norvegicus [14]): 20% | Activity rating (Rattus norvegicus [23]): >30% | Activity rating (Rattus norvegicus [12]): 10% | Activity rating (Rattus norvegicus [17]): 10%

CNc1nc2nc(C)ncc2cc1-c1c(Cl)cccc1Cl
Activity rating (Rattus norvegicus [19]): 10% | Activity rating (Rattus norvegicus [24]): 20% | Decrease (Rattus norvegicus [6]): 21% | Activity rating (Rattus norvegicus [10]): 10%

CCO/C(=N\C)Nc1nc2nc(C)ncc2cc1-c1c(Cl)cccc1Cl
Activity rating (Rattus norvegicus [25]): 0% | Activity rating (Rattus norvegicus [26]): 0% | Activity rating (Rattus norvegicus [27]): 0% | Decrease (Rattus norvegicus [6]): 10%

Cc1ncc2cc(-c3c(Cl)cccc3Cl)c(NC(=O)CCl)nc2n1
Activity rating (Rattus norvegicus [22]): 10% | Decrease (Rattus norvegicus [6]): 24% | Activity rating (Rattus norvegicus [20]): 0% | Activity rating (Rattus norvegicus [28]): 20%

Cc1ncc2cc(-c3c(Cl)cccc3Cl)c(NC(=O)CNC(=O)OCc3ccccc3)nc2n1
Activity rating (Rattus norvegicus [22]): 10% | Decrease (Rattus norvegicus [6]): 29% | Activity rating (Rattus norvegicus [7]): 10% | Activity rating (Rattus norvegicus [10]): 10% | Activity rating (Rattus norvegicus [15]): 20% | Activity rating (Rattus norvegicus [16]): 0% | Activity rating (Rattus norvegicus [20]): 0%

Cc1ncc2cc(-c3c(Cl)cccc3Cl)c(NC(=O)c3ccncc3)nc2n1
Activity rating (Rattus norvegicus [22]): 10% | Decrease (Rattus norvegicus [6]): 18% | Activity rating (Rattus norvegicus [12]): 10% | Activity rating (Rattus norvegicus [17]): 10%

CC(=O)Nc1ncc2cc(-c3c(Cl)cccc3Cl)c(NC(C)=O)nc2n1
Activity rating (Rattus norvegicus [21]): >30% | Activity rating (Rattus norvegicus [27]): 0% | Decrease (Rattus norvegicus [6]): 32% | Activity rating (Rattus norvegicus [15]): 20%

NNc1nncc2ccccc12 [HYDRALAZINE]
Decrease (Rattus norvegicus [6]): 51% and 27% | Activity rating (Rattus norvegicus [28]): 20% | Activity rating (Rattus norvegicus [17]): 10%

CC(=O)Nc1nc2ncncc2cc1-c1ccccc1Br
Activity rating (Rattus norvegicus [19]): 10% | Activity rating (Rattus norvegicus [29]): 0% | Decrease (Rattus norvegicus [6]): 19% | Activity rating (Rattus norvegicus [10]): 10%

CC(=O)/N=c1/c(-c2c(Cl)cccc2Cl)cc2cnc(C)nc2n1C
half-life [2]: 8.8 h | Activity rating (Rattus norvegicus [25]): 0% | half-life [30]: 3.4 h | Decrease (Rattus norvegicus [6]): 17% | Activity rating (Rattus norvegicus [7]): 10% | T1/2 [9]: Stable | Activity rating (Rattus norvegicus [10]): 10% | pKa [11]: 2.5

Cc1ncc2cc(-c3c(Cl)cccc3Cl)c(NC(=O)N(C)C)nc2n1
Activity rating (Rattus norvegicus [19]): 10% | Activity rating (Rattus norvegicus [13]): 20% | Decrease (Rattus norvegicus [6]): 26% | Activity rating (Rattus norvegicus [10]): 10%

Cc1ncc2cc(-c3c(Cl)cccc3Cl)c(NC(=O)C(F)(F)F)nc2n1
Activity rating (Rattus norvegicus [24]): 20% | Decrease (Rattus norvegicus [6]): 23% | Activity rating (Rattus norvegicus [14]): 20% | Activity rating (Rattus norvegicus [15]): 20%

Cc1ncc2cc(-c3c(Cl)cccc3Cl)c(NC(=O)c3ccoc3)nc2n1
Decrease (Rattus norvegicus [6]): 28% | Activity rating (Rattus norvegicus [31]): 20% | Activity rating (Rattus norvegicus [28]): 20% | Activity rating (Rattus norvegicus [17]): 10%

CC(=O)N(C)c1nc2nc(C)ncc2cc1-c1c(Cl)cccc1Cl
T1/2 [1]: Stable | half-life [2]: 1.6 h | Activity rating (Rattus norvegicus [25]): 0% | Activity rating (Rattus norvegicus [27]): 0% | T1/2 [9]: Stable | Activity rating (Rattus norvegicus [32]): 0% | pKa [11]: 4.2

CC(=O)Nc1nc2nc(C)ncc2cc1-c1c(Cl)cccc1Cl
half-life [2]: < 0.0833 h | Activity rating (Rattus norvegicus [21]): >30% | solubility [3]: 34.2 mg/mL (≈ 98.5 mM) | Activity rating (Rattus norvegicus [4]): 10% | half-life [30]: 12.5 h | solubility [5]: 6.05 mg/mL (≈ 17.4 mM) | Decrease (Rattus norvegicus [6]): 45% | Activity rating (Rattus norvegicus [31]): 20% | pKa [8]: 12.8 | half-life [33]: 60 h | Activity rating (Rattus norvegicus [34]): >30% | Activity rating (Rattus norvegicus [28]): 20% | pKa [11]: 4.1 | Activity rating (Rattus norvegicus [23]): >30%

Cc1ncc2cc(-c3c(Cl)cccc3Cl)c(NC(=O)c3ccccn3)nc2n1
Activity rating (Rattus norvegicus [4]): 10% | Activity rating (Rattus norvegicus [13]): 20% | Decrease (Rattus norvegicus [6]): 29% | Activity rating (Rattus norvegicus [10]): 10% | Activity rating (Rattus norvegicus [15]): 20% | Activity rating (Rattus norvegicus [12]): 10%

Cc1ncc2cc(-c3c(Cl)cccc3Cl)c(NC(=O)c3ccccc3)nc2n1
Activity rating (Rattus norvegicus [13]): 20% | Decrease (Rattus norvegicus [6]): 30% | Activity rating (Rattus norvegicus [14]): 20% | Activity rating (Rattus norvegicus [15]): 20%

Cc1ncc2cc(-c3c(Cl)cccc3Cl)c(NC(=O)c3cccnc3)nc2n1
T1/2 [1]: Stable | half-life [2]: 4 h | solubility [3]: 26.6 mg/mL (≈ 64.8 mM) | Activity rating (Rattus norvegicus [22]): 10% | Activity rating (Rattus norvegicus [4]): 10% | solubility [5]: 2.63 mg/mL (≈ 6.41 mM) | Decrease (Rattus norvegicus [6]): 26% | pKa [8]: 9.8 | half-life [33]: 54 h | Activity rating (Rattus norvegicus [10]): 10% | Activity rating (Rattus norvegicus [15]): 20% | pKa [11]: 4.1

— ChEMBL document CHEMBL1122346, “Antihypertensive activity of 6-arylpyrido[2,3-d]pyrimidin-7-amine derivatives. 2. 7-Acyl amide analogues” (J Med Chem, 1983)
